Measurements as given in ChEMBL document CHEMBL3867435, “Chemical Constituents of Mangifera indica and Their Antiausterity Activity against the PANC-1 Human Pancreatic Cancer Cell Line” (J Nat Prod, 2016).
Active and inactive are the calls of the source. No cut-off for these calls is given here.

Tests used:
[1] = Cytotoxicity against human PANC1 cells in Dulbecco's modified Eagle medium measured after 24 hrs by WST8 assay; assay type: toxicity, cell-based; conditions: panc-1, 24 h
Procedure, shortened: (§1)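 PANC-1 (Riken BRC) kept in DMEM + 10% FBS, 37 °C, 5% CO2. Seeded 1.5 × 10^4/well, 24 h in fresh DMEM, washed twice with PBS. Serial dilutions then given in DMEM or in NDM (salts, MEM vitamins, 25 mM HEPES, pH 7.4, no glucose/amino acids/serum) for 24 h. Viability read with 10% WST-8 in DMEM, 3 h, A450, vs control and blank; mean of three wells.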

PANC-1 [2] = assay: Induction of morphological changes in human PANC1 cells in nutrient-deprived medium assessed as plasma membrane blebbing at 5 uM measured after 9 hrs by phase contrast microscopic method; assay type: functional, cell-based
Procedure, shortened: (§2)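 Cells (3.0 × 10^6) plated in 35 mm dishes and attached overnight in complete medium. Washed twice with PBS, then treated at 5 μM in NDM. Held in a stage-top incubator at 37 °C, 5% CO2, with phase-contrast images taken every 5 min for 48 h.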

PANC-1 [3] = assay: Induction of morphological changes in human PANC1 cells in nutrient-deprived medium at 10 uM measured after 24 hrs by acridine orange/ethidium bromide-staining based fluorescence microscopy; assay type: functional, cell-based
Procedure, shortened: (§3)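 After 24 h attachment (1.5 × 10^4/well, DMEM or RPMI-1640), cells were PBS-washed twice and exposed 24 h to compound in NDM (NDM alone as control). EB/AO reagent added for 5 min. Imaged at 20× in fluorescent and phase-contrast modes: green (AO) marks live cells, red (EB) marks dead cells.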

PANC-1 [4] = assay: Induction of morphological changes in human PANC1 cells in nutrient-deprived medium at 5 uM measured after 6 hrs by phase contrast microscopic method; assay type: functional, cell-based; procedure, shortened: as §2
PANC-1 [5] = assay: Inhibition of mobility in human PANC1 cells in nutrient-deprived medium at 5 uM measured after 6 hrs by phase contrast microscopic method; assay type: functional, cell-based; procedure, shortened: as §2
PANC-1 [6] = assay: Induction of cell death in human PANC1 cells in nutrient-deprived medium at 10 uM measured after 24 hrs by acridine orange/ethidium bromide-staining based fluorescence microscopy; assay type: functional; procedure, shortened: as §3
[7] = Induction of cell death in human PANC1 cells in nutrient-deprived medium at 5 uM up to 24 hrs by phase contrast microscopic method; assay type: functional, PANC-1
Procedure, shortened: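 PANC-1 cells from the Riken bank, grown in DMEM with 10% FBS, were plated at 3.0 × 10^6 per 35 mm dish and left to attach overnight in complete medium. After two PBS washes they were treated in nutrient-deprived medium (inorganic salts, 25 mM HEPES pH 7.4, MEM vitamins; no glucose, amino acids or serum). Cells were kept in a stage-top incubator at 37 °C and 5% CO2, with phase-contrast images every 5 min.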

PANC-1 [8] = assay: Induction of cell death in human PANC1 cells in nutrient-deprived medium at 5 uM after 48 hrs by phase contrast microscopic method; assay type: functional, cell-based; procedure, shortened: as §2
[9] = (§4) Antiausteritic activity against human PANC1 cells in nutrient-deprived medium measured after 24 hrs by WST8 assay; assay type: functional, PANC-1; procedure, shortened: as §1
PANC-1 [10] = assay: as §4; assay type: functional; procedure, shortened: as §1

Row | SMILES | Activity [1] | PC50 [9] [µM] | also measured
1 | C=C(CC[C@@H](C)[C@H]1CC[C@@]2(C)[C@@H]3CC[C@H]4C(C)(C)[C@H](O)CC[C@@]45C[C@@]35CC[C@]12C)[C@@H](C)C(=O)O | Non-Toxic | 4.8 | Activity (PANC-1 [2]): Active; Activity (PANC-1 [3]): Active; Activity (PANC-1 [4]): Active; inhibition (PANC-1 [5]): Active; Activity (PANC-1 [6]): Active; Activity [7]: >50%; Activity (PANC-1 [8]): Active; Activity (PANC-1 [10]): Dose-dependent effect
2 | C=C(CC[C@@H](C)[C@H]1CC[C@@]2(C)[C@@H]3CC[C@H]4C(C)(C)[C@@H](O)CC[C@@]45C[C@@]35CC[C@]12C)[C@@H](C)C(=O)O | Non-Toxic | >100 | –
3 | C=C(CC[C@@H](C)[C@H]1CC[C@@]2(C)[C@@H]3CC[C@H]4C(C)(C)[C@@H](O)CC[C@@]45C[C@@]35CC[C@]12C)[C@@H](C)C(=O)OC | Non-Toxic | >100 | –
4 | O=c1[nH]cc(F)c(=O)[nH]1 [FLUOROURACIL] | – | >200 | –
5 | C=C(CC[C@@H](C)[C@H]1CC[C@@]2(C)[C@@H]3CC[C@H]4C(C)(C)[C@@H](OC(C)=O)CC[C@@]45C[C@@]35CC[C@]12C)C(C)C(=O)O (stereo not given in full) | Non-Toxic | 11 | Activity (PANC-1 [10]): Dose-dependent effect
6 | C=C(CC[C@@H](C)[C@H]1CC[C@@]2(C)[C@@H]3CC[C@H]4C(C)(C)[C@@H](O)CC[C@@]45C[C@@]35CC[C@]12C)C(C)CO (stereo not given in full) | Non-Toxic | >100 | –
7 | C/C(=C\CC[C@@H](C)[C@H]1CC[C@@]2(C)[C@@H]3CC[C@H]4C(C)(C)[C@@H](O)CC[C@@]45C[C@@]35CC[C@]12C)C(=O)O [MANGIFEROLIC ACID] | Non-Toxic | >100 | –
8 | C=C(CC[C@@H](C)[C@H]1CC[C@@]2(C)[C@@H]3CC[C@H]4C(C)(C)C(=O)CC[C@@]45C[C@@]35CC[C@]12C)[C@@H](C)C(=O)OC | Non-Toxic | 22.8 | –
9 | COc1cc(C[C@H]2C(=O)OC[C@@H]2Cc2ccc(OC)c(OC)c2)ccc1O [ARCTIGENIN] | – | 0.8 | –
10 | CCCC/C=C\CCCCCCCCCCCC(=O)O[C@H]1CC[C@]23C[C@]24CC[C@]2(C)[C@@H]([C@H](C)CC/C=C(\C)C(=O)O)CC[C@@]2(C)[C@@H]4CC[C@H]3C1(C)C | Non-Toxic | 69.6 | –
11 | C[C@H](CC/C=C(\CO)C(=O)O)[C@H]1CC[C@@]2(C)[C@@H]3CC[C@H]4C(C)(C)C(=O)CC[C@@]45C[C@@]35CC[C@]12C | Non-Toxic | >100 | –
12 | O=c1c2cc(O)c(O)cc2oc2cc(O)c([C@@H]3O[C@H](CO)[C@@H](O)[C@H](O)[C@H]3O)c(O)c12 [MANGIFERIN] | Non-Toxic | >100 | –
13 | C/C(=C\CC[C@@H](C)[C@H]1CC[C@@]2(C)[C@@H]3CC[C@H]4C(C)(C)C(=O)CC[C@@]45C[C@@]35CC[C@]12C)C(=O)O [MANGIFERONIC ACID] | Non-Toxic | >100 | –
14 | COc1cc(O)c(C(=O)c2ccc(O)cc2)c(O)c1[C@@H]1O[C@H](CO)[C@@H](O)[C@H](O)[C@H]1OC(=O)c1ccc(O)cc1 | Non-Toxic | >100 | –
15 | Nc1ccn([C@@H]2O[C@H](CO)[C@@H](O)C2(F)F)c(=O)n1 [GEMCITABINE] | – | > 100 | –
16 | COc1cc(O)c(C(=O)c2ccc(O)cc2)c(O[C@@H]2O[C@H](CO)[C@@H](O)[C@H](O)[C@H]2O)c1 [MAHKOSIDE A] | Non-Toxic | >100 | –
17 | C[C@H](CC/C=C(\CO)C(=O)O)[C@H]1CC[C@@]2(C)[C@@H]3CC[C@H]4C(C)(C)[C@@H](O)CC[C@@]45C[C@@]35CC[C@]12C | Non-Toxic | 52.1 | –
18 | COc1cc(O)c(C(=O)c2ccc(O)cc2)c(O)c1 | Non-Toxic | >100 | –
19 | C/C(=C\C(O)C[C@@H](C)[C@H]1CC[C@@]2(C)[C@@H]3CC[C@H]4C(C)(C)[C@@H](O)CC[C@@]45C[C@@]35CC[C@]12C)C(=O)O (stereo not given in full) | Non-Toxic | >100 | –
20 | C=C(CC[C@@H](C)[C@H]1CC[C@@]2(C)[C@@H]3CC[C@H]4C(C)(C)C(=O)CC[C@@]45C[C@@]35CC[C@]12C)[C@@H](C)C(=O)O | Non-Toxic | 44.2 | –
21 | C/C(=C\C(O)C[C@@H](C)[C@H]1CC[C@@]2(C)[C@@H]3CC[C@H]4C(C)(C)C(=O)CC[C@@]45C[C@@]35CC[C@]12C)C(=O)O (stereo not given in full) | Non-Toxic | 32.3 | –
22 | COc1cc(O)c(C(=O)c2ccc(O)cc2)c(O)c1[C@@H]1O[C@H](CO)[C@@H](O)[C@H](O)[C@H]1O | Non-Toxic | >100 | –
